Results on 1 compound are retold here after ChEMBL document CHEMBL1811845, “Modulation of GABAA-receptors by honokiol and derivatives: subtype selectivity and structure-activity relationship” (J Med Chem, 2011).

The target in data set [1] is Gamma-aminobutyric acid receptor subunit alpha-3/ beta-2 (Homo sapiens) (UniProt P47870+P34903). Kind of data set: Modulation of GABA Aalpha3beta2 receptor expressed in Xenopus laevis oocytes assessed as potentiation of GABA-induced chloride current at holding potential -70 mV by two-microelectrode voltage clamp technique relative to GABA. The format is cell-based. As to conditions: Oocyte. An outline of the steps: (§1)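 Oocytes were injected with α1, α2, α3 or α5 plus β2 cRNA at a 1:1 ratio and stored at 18 °C in ND96, pH 7.4. Enhancement was (I(GABA+compound)/IGABA)−1, and concentration-response data were Hill-fitted for EC50 and nH. Matched DMSO was ≤0.3%.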

In data set [2] the target is Gamma-aminobutyric acid receptor subunit alpha-1/ beta-1 (Homo sapiens) (UniProt P14867+P18505). The experiment in a line: Modulation of GABA Aalpha1beta1 receptor expressed in Xenopus laevis oocytes assessed as potentiation of GABA-induced chloride current at holding potential -70 mV by two-microelectrode voltage clamp technique relative to GABA. The format is cell-based. The settings on record: Oocyte. In short, it runs like this:
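Stage V–VI female Xenopus oocytes were defolliculated with collagenase and injected with α1 and β1 cRNA at a 3:1 ratio. Oocytes were held at 18 °C in ND96, pH 7.4. Enhancement was (I(GABA+compound)/IGABA)−1, and EC50 and nH came from Hill fits. DMSO was ≤0.3% and matched in controls.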

Data set [3] relates to Oocyte. Kind of data set: Modulation of GABA alpha1beta2gamma2s receptor expressed in Xenopus laevis oocytes assessed as potentiation of GABA-induced chloride current at holding potential -70 mV at 10 uM by two-microelectrode voltage clamp technique in presence of 1 uM of flumazenil relative to GABA. The format is cell-based.
Data set [4] deals with T1, Gamma-aminobutyric acid receptor subunit alpha-2/beta-2 (Homo sapiens, UniProt P47869+P47870).
T1 sequence (P47870 whole entry): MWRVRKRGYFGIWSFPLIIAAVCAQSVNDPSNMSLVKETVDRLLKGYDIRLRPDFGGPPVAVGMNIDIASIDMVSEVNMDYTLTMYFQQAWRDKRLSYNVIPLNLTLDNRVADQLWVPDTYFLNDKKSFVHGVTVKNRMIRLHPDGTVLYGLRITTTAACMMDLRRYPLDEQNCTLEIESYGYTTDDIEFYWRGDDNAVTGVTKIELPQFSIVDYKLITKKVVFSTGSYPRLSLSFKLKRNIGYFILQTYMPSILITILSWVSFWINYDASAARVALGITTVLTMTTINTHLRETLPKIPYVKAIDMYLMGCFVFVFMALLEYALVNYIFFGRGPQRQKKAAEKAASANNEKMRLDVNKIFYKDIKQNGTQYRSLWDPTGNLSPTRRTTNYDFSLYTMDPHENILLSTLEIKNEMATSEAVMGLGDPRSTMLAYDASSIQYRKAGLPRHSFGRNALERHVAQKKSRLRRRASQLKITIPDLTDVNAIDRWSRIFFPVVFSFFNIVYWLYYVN
T1 sequence (P47869 whole entry): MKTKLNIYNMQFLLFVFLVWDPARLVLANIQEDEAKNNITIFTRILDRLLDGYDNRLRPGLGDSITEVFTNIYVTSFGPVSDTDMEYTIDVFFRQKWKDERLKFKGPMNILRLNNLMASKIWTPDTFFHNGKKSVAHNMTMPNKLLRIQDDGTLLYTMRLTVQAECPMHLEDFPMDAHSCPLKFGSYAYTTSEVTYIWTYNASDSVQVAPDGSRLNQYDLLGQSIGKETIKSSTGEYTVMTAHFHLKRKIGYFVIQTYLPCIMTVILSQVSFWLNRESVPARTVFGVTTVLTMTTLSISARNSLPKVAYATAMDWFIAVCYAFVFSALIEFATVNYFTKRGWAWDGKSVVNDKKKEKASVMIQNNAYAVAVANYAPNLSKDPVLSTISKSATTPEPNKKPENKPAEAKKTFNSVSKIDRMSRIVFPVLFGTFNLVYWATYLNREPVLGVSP
The experiment in a line: Modulation of GABA Aalpha2beta2 receptor expressed in Xenopus laevis oocytes assessed as potentiation of GABA-induced chloride current at holding potential -70 mV by two-microelectrode voltage clamp technique. The data set is classed as cell-based, Oocyte. In short, it runs like this:
(§2)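 Stage V–VI Xenopus oocytes, defolliculated with 2 mg/mL collagenase, injected with α(1, 2, 3 or 5) and β2 cRNAs mixed 1:1, then kept at 18 °C in ND96 (pH 7.4). Enhancement = I(GABA+compound)/IGABA − 1. Curves were Hill-fitted for EC50. Bath DMSO was at most 0.3%, matched in controls.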

The target in data set [5] is T2, Gamma-aminobutyric acid receptor subunit alpha-3/ beta-2 (Homo sapiens, UniProt P34903+P47870).
T2 sequence (P47870 whole entry): T1 sequence (P47870 whole entry)
T2 sequence (P34903 whole entry): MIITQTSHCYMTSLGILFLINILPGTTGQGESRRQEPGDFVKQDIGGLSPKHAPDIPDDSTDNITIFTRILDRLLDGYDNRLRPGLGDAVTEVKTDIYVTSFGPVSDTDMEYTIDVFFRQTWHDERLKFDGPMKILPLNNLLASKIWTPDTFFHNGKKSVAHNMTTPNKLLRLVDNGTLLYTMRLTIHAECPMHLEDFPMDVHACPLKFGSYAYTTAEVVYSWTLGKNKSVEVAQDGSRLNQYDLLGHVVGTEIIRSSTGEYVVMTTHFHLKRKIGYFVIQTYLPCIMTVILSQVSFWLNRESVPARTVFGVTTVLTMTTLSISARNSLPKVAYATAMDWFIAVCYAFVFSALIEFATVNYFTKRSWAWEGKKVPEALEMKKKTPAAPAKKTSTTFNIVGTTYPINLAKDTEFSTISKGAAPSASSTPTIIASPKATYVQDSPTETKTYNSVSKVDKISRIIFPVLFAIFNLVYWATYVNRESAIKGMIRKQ
Kind of data set: Modulation of GABA Aalpha3beta2 receptor expressed in Xenopus laevis oocytes assessed as potentiation of GABA-induced chloride current at holding potential -70 mV by two-microelectrode voltage clamp technique. The data set is classed as cell-based, Oocyte. In short, it runs like this: as §2

Data set [6] addresses Gamma-aminobutyric acid receptor subunit alpha-5/beta-2 (Homo sapiens) (UniProt P47870+P31644). The experiment in a line: Modulation of GABA Aalpha5beta2 receptor expressed in Xenopus laevis oocytes assessed as potentiation of GABA-induced chloride current at holding potential -70 mV by two-microelectrode voltage clamp technique relative to GABA. The data set is classed as cell-based. As to conditions: Oocyte. An outline of the steps: as §1

Data set [7] is described as follows: Octanol-water partition coefficient, log P of the compound. The format is physicochemical. The settings on record: read-out: logP.
In data set [8] the target is GABA-A receptor; GABA-A site (alpha1/beta2 interface) (Homo sapiens) (UniProt P14867+P47870). Kind of data set: Modulation of GABA Aalpha1beta2 receptor expressed in Xenopus laevis oocytes assessed as potentiation of GABA-induced chloride current at holding potential -70 mV at 30 uM by two-microelectrode voltage clamp technique relative to GABA. The data set is classed as cell-based. As to conditions: Oocyte. An outline of the steps:
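Single-concentration screen at 30 μM on α1β2 receptors (cRNA 1:1) in Xenopus oocytes. Enhancement was (I(GABA+compound)/IGABA)−1. DMSO was matched in control and test solutions, maximum 0.3% in the bath.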

Data set [9] relates to Oocyte. Kind of data set: Modulation of GABA alpha1beta2gamma2s receptor expressed in Xenopus laevis oocytes assessed as potentiation of GABA-induced chloride current at holding potential -70 mV at 10 uM by two-microelectrode voltage clamp technique in presence of 300 nM of Diazepam relative to GABA. The format is cell-based.

Take `C=CCc1ccc(O)c(-c2ccc(O)c(CC=C)c2)c1` [HONOKIOL]: the values for the Smax in data set [1], in [2] and in [6] were 2390%, 260% and 347%, respectively. The Activity in the data set on Oocyte [3] came to 116%; in data set [8] it was 376%; in the data set on Oocyte [9] it was 244%. Further, the EC50 in data set [4] worked out at 46.4 µM; in data set [5] it was 52.4 µM. In addition, the logP in data set [7] worked out at 5.16.
